{"source": "ChEMBL document CHEMBL3232988", "about": "“Design, synthesis and biological evaluation of a series of pyrano chalcone derivatives containing indole moiety as novel anti-tubulin agents” (Bioorg Med Chem, 2014)", "key": {"HepG2 [1]": {"test_system": "HepG2", "assay": "Antitumor activity against human HepG2 cells xenografted in BALB/c nude mouse assessed as tumor growth inhibition at 5 mg/kg, iv administered once every 2 days for 21 days measured every 3 days up to 35 days relative to control", "format": "functional", "conditions": "read-out: TGI", "summary_of_the_method": "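Female BALB/c nude mice, six weeks old (16–18 g), inoculated in the right gluteal region with 1 × 10⁷ HepG2 cells in 0.1 mL DMEM. When tumours reached 100 mm³, mice were randomised into four groups of six. Dosing was by tail-vein injection; the vehicle group followed the test schedule. Tumours were measured by caliper every 3 days, with volume = π/6 × length × width × width.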"}, "HepG2 [2]": {"test_system": "HepG2", "assay": "Antiproliferative activity against human HepG2 cells after 24 hrs by MTT assay", "format": "functional, cell-based", "conditions": "HepG2, 24 h", "summary_of_the_method": "(§1)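 Seeded at 1 × 10⁴ cells per well, incubated 24 h before treatment. MTT (20 µL of 5 mg/mL in PBS) added per well and incubated until purple precipitate appeared. Medium removed, precipitate dissolved in 150 µL DMSO, shaken 10 min, absorbance read at 570 nm. Growth expressed as percentage of untreated control.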"}, "[3]": {"assay": "Antiproliferative activity against human […] cells after 24 hrs by MTT assay", "format": "functional, cell-based", "summary_of_the_method": "as §1"}, "PC-3": {"test_system": "PC-3", "assay": "Antiproliferative activity against human PC3 cells after 24 hrs by MTT assay", "format": "functional, cell-based", "conditions": "PC-3, 24 h", "summary_of_the_method": "as §1"}, "A549": {"test_system": "A549", "assay": "Antiproliferative activity against human A549 cells after 24 hrs by MTT assay", "format": "functional, cell-based", "conditions": "A549, 24 h", "summary_of_the_method": "as §1"}, "K562": {"test_system": "K562", "assay": "Antiproliferative activity against human K562 cells after 24 hrs by MTT assay", "format": "functional, cell-based", "conditions": "K562, 24 h", "summary_of_the_method": "as §1"}, "HCT-116": {"test_system": "HCT-116", "assay": "Antiproliferative activity against human HCT116 cells after 24 hrs by MTT assay", "format": "functional, cell-based", "conditions": "HCT-116, 24 h", "summary_of_the_method": "as §1"}, "SK-OV-3": {"test_system": "SK-OV-3", "assay": "Antiproliferative activity against human SKOV3 cells after 24 hrs by MTT assay", "format": "functional, cell-based", "conditions": "SK-OV-3, 24 h", "summary_of_the_method": "as §1"}, "MCF7": {"test_system": "MCF7", "assay": "Antiproliferative activity against human MCF7 cells after 24 hrs by MTT assay", "format": "functional, cell-based", "conditions": "MCF7, 24 h", "summary_of_the_method": "as §1"}, "[4]": {"assay": "Antiproliferative activity against taxol resistant human HCT8 cells after 24 hrs by MTT assay", "format": "functional, cell-based", "conditions": "HCT-8, 24 h", "summary_of_the_method": "as §1"}, "[5]": {"assay": "Antiproliferative activity against vincristine resistant human HCT8 cells after 24 hrs by MTT assay", "format": "functional, cell-based", "conditions": "HCT-8, 24 h", "summary_of_the_method": "as §1"}, "[6]": {"assay": "Cytotoxicity against human LO2 cells after 24 hrs by MTT assay", "format": "cell-based", "conditions": "L02, 24 h", "summary_of_the_method": "as §1"}, "Rattus norvegicus": {"species_on_record": "Rattus norvegicus", "assay": "Inhibition of rat tubulin polymerization at 10 uM measured for 60 mins by luminometric analysis"}, "HepG2 [7]": {"test_system": "HepG2", "assay": "Cell cycle arrest in human HepG2 cells assessed as accumulation at G1-phase at 0.125 uM after 24 hrs by propidium iodide staining-based flow cytometric analysis (reference value: 42.5%)", "format": "functional", "summary_of_the_method": "(§2)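 HepG2 cells (2 × 10⁵) cultured 24 h, then given 0.1% DMSO vehicle or compound for 24 h. Fixed in ice-chilled methanol at least 30 min at 4 °C, washed twice with PBS, then stained 0.5 h at 37 °C in PBS with 1 mg/mL RNase A and propidium iodide. DNA content measured by flow cytometry for phase distribution.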"}, "HepG2 [8]": {"test_system": "HepG2", "assay": "Cell cycle arrest in human HepG2 cells assessed as accumulation at S-phase at 0.125 uM after 24 hrs by propidium iodide staining-based flow cytometric analysis (reference value: 32%)", "format": "functional", "summary_of_the_method": "as §2"}, "HepG2 [9]": {"test_system": "HepG2", "assay": "Cell cycle arrest in human HepG2 cells assessed as accumulation at G2/M-phase at 0.125 uM after 24 hrs by propidium iodide staining-based flow cytometric analysis (reference value: 25.5%)", "format": "functional", "summary_of_the_method": "as §2"}, "HepG2 [10]": {"test_system": "HepG2", "assay": "Cell cycle arrest in human HepG2 cells assessed as accumulation at S-phase at 0.25 uM after 24 hrs by propidium iodide staining-based flow cytometric analysis (reference value: 32%)", "format": "functional", "summary_of_the_method": "as §2"}, "HepG2 [11]": {"test_system": "HepG2", "assay": "Cell cycle arrest in human HepG2 cells assessed as accumulation at G2/M-phase at 0.25 uM after 24 hrs by propidium iodide staining-based flow cytometric analysis (reference value: 25.5%)", "format": "functional", "summary_of_the_method": "as §2"}, "HepG2 [12]": {"test_system": "HepG2", "assay": "Cell cycle arrest in human HepG2 cells assessed as accumulation at G1-phase at 0.375 uM after 24 hrs by propidium iodide staining-based flow cytometric analysis (reference value: 42.5%)", "format": "functional", "summary_of_the_method": "as §2"}, "HepG2 [13]": {"test_system": "HepG2", "assay": "Cell cycle arrest in human HepG2 cells assessed as accumulation at S-phase at 0.375 uM after 24 hrs by propidium iodide staining-based flow cytometric analysis (reference value: 32%)", "format": "functional", "summary_of_the_method": "as §2"}, "HepG2 [14]": {"test_system": "HepG2", "assay": "Cell cycle arrest in human HepG2 cells assessed as accumulation at G2/M-phase at 0.375 uM after 24 hrs by propidium iodide staining-based flow cytometric analysis (reference value: 25.5%)", "format": "functional", "summary_of_the_method": "as §2"}, "HepG2 [15]": {"test_system": "HepG2", "assay": "Cell cycle arrest in human HepG2 cells assessed as accumulation at G1-phase at 0.50 uM after 24 hrs by propidium iodide staining-based flow cytometric analysis (reference value: 42.5%)", "format": "functional", "summary_of_the_method": "as §2"}, "HepG2 [16]": {"test_system": "HepG2", "assay": "Cell cycle arrest in human HepG2 cells assessed as accumulation at S-phase at 0.50 uM after 24 hrs by propidium iodide staining-based flow cytometric analysis (reference value: 32%)", "format": "functional", "summary_of_the_method": "as §2"}, "HepG2 [17]": {"test_system": "HepG2", "assay": "Cell cycle arrest in human HepG2 cells assessed as accumulation at G2/M-phase at 0.50 uM after 24 hrs by propidium iodide staining-based flow cytometric analysis (reference value: 25.5%)", "format": "functional", "summary_of_the_method": "as §2"}, "HepG2 [18]": {"test_system": "HepG2", "assay": "Induction of apoptosis in human HepG2 cells after 48 hrs by propidium iodide staining-based flow cytometric analysis", "format": "functional, cell-based"}, "HepG2 [19]": {"test_system": "HepG2", "assay": "Antitumor activity against human HepG2 cells xenografted in BALB/c nude mouse assessed as tumor growth inhibition at 30 mg/kg, iv administered once every 2 days for 21 days measured every 3 days up to 35 days relative to control", "format": "functional", "conditions": "read-out: TGI", "summary_of_the_method": "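Female BALB/c nude mice, six weeks old (16–18 g), inoculated in the right gluteal region with 1 × 10⁷ HepG2 cells in 0.1 mL DMEM. At 100 mm³, randomized into four groups of six. Tail-vein dosing every other day for 21 days; vehicle control on the same schedule; 5-Fu 5 mg/kg iv daily as reference. Caliper measurement every 3 days, volume = π/6 × length × width × width. Compared with control by t test.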"}, "HepG2 [20]": {"test_system": "HepG2", "assay": "Cell cycle arrest in human HepG2 cells assessed as accumulation at G2/M-phase after 24 hrs by propidium iodide staining-based flow cytometric analysis", "format": "functional", "summary_of_the_method": "as §2"}}, "note": "Calls of active or inactive are those of the source. The rule behind the calls is not given here."}
{"compound": "O=c1[nH]cc(F)c(=O)[nH]1", "note": "[FLUOROURACIL]", "values": [{"measurement": "inhibition in vivo at 5 mg/kg", "setting": "HepG2 [1]", "result": 25.9, "unit": "%"}]}
{"compound": "CCC(=O)Oc1ccc(C(=O)/C=C/c2ccc3c(ccn3C)c2)c2c1C=CC(C)(C)O2", "values": [{"measurement": "IC50", "setting": "HepG2 [2]", "result": 0.22, "unit": "µM"}, {"measurement": "IC50", "setting": "[3]", "result": 1.8, "unit": "µM"}, {"measurement": "IC50", "setting": "PC-3", "result": 0.65, "unit": "µM"}, {"measurement": "IC50", "setting": "A549", "result": 0.68, "unit": "µM"}, {"measurement": "IC50", "setting": "K562", "result": 0.8, "unit": "µM"}, {"measurement": "IC50", "setting": "HCT-116", "result": 1.28, "unit": "µM"}, {"measurement": "IC50", "setting": "SK-OV-3", "result": 0.23, "unit": "µM"}, {"measurement": "IC50", "setting": "MCF7", "result": 1.5, "unit": "µM"}, {"measurement": "IC50", "setting": "[4]", "result": 1.6, "unit": "µM"}, {"measurement": "IC50", "setting": "[5]", "result": 0.45, "unit": "µM"}, {"measurement": "IC50", "setting": "[6]", "result": "> 10", "unit": "µM"}, {"measurement": "inhibition", "setting": "Rattus norvegicus", "result": "Active"}, {"measurement": "Activity", "setting": "HepG2 [7]", "result": 30.7, "unit": "%"}, {"measurement": "Activity", "setting": "HepG2 [8]", "result": 43.1, "unit": "%"}, {"measurement": "Activity", "setting": "HepG2 [9]", "result": 26.2, "unit": "%"}, {"measurement": "Activity", "setting": "HepG2 [10]", "result": 35, "unit": "%"}, {"measurement": "Activity", "setting": "HepG2 [11]", "result": 60.7, "unit": "%"}, {"measurement": "Activity", "setting": "HepG2 [12]", "result": 2.5, "unit": "%"}, {"measurement": "Activity", "setting": "HepG2 [13]", "result": 22.5, "unit": "%"}, {"measurement": "Activity", "setting": "HepG2 [14]", "result": 75, "unit": "%"}, {"measurement": "Activity", "setting": "HepG2 [15]", "result": 1.6, "unit": "%"}, {"measurement": "Activity", "setting": "HepG2 [16]", "result": 12.4, "unit": "%"}, {"measurement": "Activity", "setting": "HepG2 [17]", "result": 86, "unit": "%"}, {"measurement": "Activity", "setting": "HepG2 [18]", "result": "Dose-dependent effect"}, {"measurement": "inhibition in vivo at 30 mg/kg", "setting": "HepG2 [19]", "result": 56.6, "unit": "%"}, {"measurement": "Activity", "setting": "HepG2 [20]", "result": "Dose-dependent effect"}]}
